Drawing on ChEMBL document CHEMBL4619761, “Biosurfactants from Marine Cyanobacteria Collected in Sabah, Malaysia” (J Nat Prod, 2020), this text covers Activity, CMC and IC50 for six compounds.

Data set [1] in a line: Biosurfactant activity assessed as reduction in surface tension of aqueous solution at 10 to 1200 ug/ml by ring method. The data set is classed as functional. Summed up: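 Surface tension of aqueous solutions (10−1200 μg/mL) measured by the ring method on a Du Noüy tensiometer with a platinum ring at 25 °C, in triplicate. The instrument was calibrated against pure H2O before each set. CMC was taken from the breakpoint of the surface tension versus log bulk concentration curve.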

Data set [2] is described as follows: Biosurfactant activity assessed as Critical micelle concentration of compound. The data set is classed as physicochemical.
A short description of data set [3]: Biosurfactant activity assessed as diameter of clear zone at 10 mg/ml by oil displacement assay. It is filed as functional. The method in brief:
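Oil displacement assay as an indirect measure of surface activity: sample tested at 10 mg/mL and the clear-zone diameter measured. SDS and pluronic F-68 were run at the same concentration for reference.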

For a further data set, the system named is MCF7. The experiment in a line: Cytotoxicity against human MCF7 cells incubated for 72 hrs by MTT assay. The data set is classed as functional, cell-based. Particulars: MCF7, 72 h. (Tetrazolium dyes change colour on reduction, which living cells bring about.)
A further data set relates to Amphibalanus amphitrite. The data set is described as follows: Antifouling activity against Amphibalanus amphitrite at 0.88 ug/ml. It is filed as functional, organism-based.

Activity calls are given as the source filed them. The rule behind the calls is not given here. A value given as a limit tells only on which side of the number the result lay.

On to `COC[C@@H](CO)N(C)C(=O)CC/C=C/CCCC[C@H](Cl)CCCCCCCCCl`, for which the outcome in data set [1] was Active. The CMC in data set [2] is listed as 0.34 mM. On to `CCCCCCCCCCCCOS(=O)(=O)[O-].[Na+]`, for which the Activity in data set [3] amounted to 84 mm. The IC50 is the concentration that gives 50% inhibition. For the compound `CCCCCCCCC(Cl)CCCC/C=C/CCC(=O)N(C)[C@H](CO)COC` (stereo not given in full), the IC50 with MCF7 was over 10 µg/mL. With `COC[C@@H](COC(C)=O)N(C)C(=O)CC/C=C/CCCCC(Cl)CCCCCCCC(Cl)Cl` (stereo not given in full), the IC50 in the data set with MCF7 is over 10 µg/mL.

Regarding `COC[C@@H](COC(C)=O)N(C)C(=O)CC/C=C/CCCC[C@H](Cl)CCCCCCCCCl`, the Activity in data set [3] turned out to be 90 mm. Moreover, the IC50 in the data set on MCF7 is over 10 µg/mL.

`CCCCCCCCCCCCCCC/C=C(\C)C(=O)N[C@@H](CO)COC`: the outcome (in data set [1]; in the data set on Amphibalanus amphitrite) was Active. In addition, in data set [2], the CMC is 0.78 mM.
